Results published in ChEMBL document CHEMBL4020742, “Design and optimization of purine derivatives as in vivo active PDE10A inhibitors” (Bioorg Med Chem, 2017).
Activity calls are given as the source filed them. The rule behind the calls is not given here.

target: T1, CYP3A4 (Homo sapiens, UniProt P08684); assay: Inhibition of CYP3A4 in human microsomes at 10 uM using midazolam as substrate preincubated for 5 mins followed by NADPH addition measured 20 mins relative to control; type: ADME; details: human microsomes, probe midazolam, read-out: TDI
T1 sequence (P08684 whole entry): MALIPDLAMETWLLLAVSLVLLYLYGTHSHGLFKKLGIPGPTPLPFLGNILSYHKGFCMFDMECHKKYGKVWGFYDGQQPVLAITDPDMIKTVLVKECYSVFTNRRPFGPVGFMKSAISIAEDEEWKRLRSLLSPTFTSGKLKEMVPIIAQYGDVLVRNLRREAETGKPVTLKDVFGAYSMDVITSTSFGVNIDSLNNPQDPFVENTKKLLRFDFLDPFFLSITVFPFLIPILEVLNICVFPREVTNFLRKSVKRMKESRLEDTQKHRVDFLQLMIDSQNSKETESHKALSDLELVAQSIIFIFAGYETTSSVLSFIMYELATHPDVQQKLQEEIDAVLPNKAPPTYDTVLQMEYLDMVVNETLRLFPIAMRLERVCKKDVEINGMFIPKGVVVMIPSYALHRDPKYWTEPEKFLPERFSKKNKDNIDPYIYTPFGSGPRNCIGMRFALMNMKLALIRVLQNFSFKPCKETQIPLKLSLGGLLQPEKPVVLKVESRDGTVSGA
Summary of the method: (§1)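 Pooled human microsomes (0.2 mg/mL) in 100 mM phosphate pH 7.4 with a probe cocktail: midazolam 10 µM, dextromethorphan 10 µM, diclofenac 20 µM, phenacetin 100 µM, mephenytoin 100 µM. Test compound was 10 µM; organic solvent was under 1%. After 5 min preincubation at 37 °C, 1 mmol/L NADPH was added and the reaction ran 20 min, keeping substrate conversion below 20%. Metabolite formation was expressed relative to PBS control.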

inhibition at 20 min, 10 µM [%]	SMILES
22	Cc1nc2c(N3CCOCC3)ncnc2n1Cc1ccc(-c2cncnc2)cc1

target: T2, cAMP and cAMP-inhibited cGMP 3',5'-cyclic phosphodiesterase 10A (Homo sapiens, UniProt Q9Y233); assay: (§2) Inhibition of recombinant human N-terminal GST-tagged PDE10A1 (2 to 789 residues) expressed in baculovirus infected Sf9 cells at 5 uM using fluorescein-labeled cAMP as substrate preincubated for 15 mins followed by substrate addition measured after 30 mins by IMAP fluorescence polarization assay relative to control; details: not given
T2 sequence (Q9Y233 whole entry, the tested form may be a part): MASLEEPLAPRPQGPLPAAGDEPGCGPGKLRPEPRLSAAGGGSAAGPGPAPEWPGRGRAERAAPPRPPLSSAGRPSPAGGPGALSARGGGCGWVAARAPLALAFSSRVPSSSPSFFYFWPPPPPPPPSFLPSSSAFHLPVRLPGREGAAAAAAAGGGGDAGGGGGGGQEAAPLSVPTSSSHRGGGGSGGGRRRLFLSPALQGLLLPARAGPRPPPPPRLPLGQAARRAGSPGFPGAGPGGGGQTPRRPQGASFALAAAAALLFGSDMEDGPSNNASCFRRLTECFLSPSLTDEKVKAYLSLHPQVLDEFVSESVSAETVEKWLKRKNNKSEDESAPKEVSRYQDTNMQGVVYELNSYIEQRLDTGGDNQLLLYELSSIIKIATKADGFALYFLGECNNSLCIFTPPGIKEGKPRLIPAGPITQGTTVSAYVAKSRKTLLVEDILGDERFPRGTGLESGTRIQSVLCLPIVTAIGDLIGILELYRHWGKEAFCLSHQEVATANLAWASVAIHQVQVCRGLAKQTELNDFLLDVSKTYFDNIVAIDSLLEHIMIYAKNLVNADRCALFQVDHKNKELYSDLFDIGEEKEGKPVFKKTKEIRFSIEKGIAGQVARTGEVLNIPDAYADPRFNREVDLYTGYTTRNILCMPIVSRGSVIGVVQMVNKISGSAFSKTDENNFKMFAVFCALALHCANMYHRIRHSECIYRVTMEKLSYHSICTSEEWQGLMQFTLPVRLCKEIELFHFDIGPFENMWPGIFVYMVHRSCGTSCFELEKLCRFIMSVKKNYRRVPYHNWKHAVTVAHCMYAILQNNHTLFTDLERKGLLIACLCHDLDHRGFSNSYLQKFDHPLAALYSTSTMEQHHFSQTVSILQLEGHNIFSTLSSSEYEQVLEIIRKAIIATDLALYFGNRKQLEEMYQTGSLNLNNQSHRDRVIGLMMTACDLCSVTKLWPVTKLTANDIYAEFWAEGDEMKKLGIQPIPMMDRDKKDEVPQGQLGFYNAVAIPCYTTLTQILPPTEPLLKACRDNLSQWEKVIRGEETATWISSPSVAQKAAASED
Summary of the method: (§3)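 Recombinant PDE4A1A, PDE2A1 or PDE10A1 was incubated with compound (1% DMSO, duplicate) for 15 min at RT. Fluorescein-cAMP was then added for 30 min at RT, and the reaction was stopped with IMAP binding reagent (1 h, dark). FP was read at Ex485/Em535. Inhibition was set against no-enzyme and DMSO controls. IC50 came from a four-parameter logistic fit; values are the mean of at least two measurements.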

inhibition [%]	SMILES
97	Cc1nc2c(N3CCOCC3)ncnc2n1Cc1ccc(-c2cncnc2)cc1

test system: Rattus norvegicus; assay: Antipsychotic activity in Sprague-Dawley rat assessed as inhibition of PCP-induced hyperlocomotion at 50 mg/kg, po pretreated for 30 mins followed by PCP addition measured after 5 mins for 1.5 hrs by open field test; type: functional, organism-based; details: not given
Summary of the method: (§4)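 Male SD rats (200-250 g), acclimated at least 1 week. Drug was given p.o. in sterile saline with 0.5% Tween 80 and 0.2% CMC-sodium, 30 min before PCP 5 mg/kg i.p. Rats were placed in a 40×40×45 cm open-field arena 5 min after PCP and video-tracked for 90 min. Read-out was total distance travelled, reported as mean ± SEM.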

SMILES	inhibition
Cc1nc2c(N3CCOCC3)ncnc2n1Cc1ccc(-c2cncnc2)cc1	inactive

target: T3, CYP1A2 (Homo sapiens, UniProt P05177); assay: Inhibition of CYP1A2 in human microsomes at 10 uM using phenacetin as substrate preincubated for 5 mins followed by NADPH addition measured 20 mins relative to control; type: ADME; details: probe phenacetin, read-out: TDI; summary of the method: as §1
T3 sequence (P05177 whole entry): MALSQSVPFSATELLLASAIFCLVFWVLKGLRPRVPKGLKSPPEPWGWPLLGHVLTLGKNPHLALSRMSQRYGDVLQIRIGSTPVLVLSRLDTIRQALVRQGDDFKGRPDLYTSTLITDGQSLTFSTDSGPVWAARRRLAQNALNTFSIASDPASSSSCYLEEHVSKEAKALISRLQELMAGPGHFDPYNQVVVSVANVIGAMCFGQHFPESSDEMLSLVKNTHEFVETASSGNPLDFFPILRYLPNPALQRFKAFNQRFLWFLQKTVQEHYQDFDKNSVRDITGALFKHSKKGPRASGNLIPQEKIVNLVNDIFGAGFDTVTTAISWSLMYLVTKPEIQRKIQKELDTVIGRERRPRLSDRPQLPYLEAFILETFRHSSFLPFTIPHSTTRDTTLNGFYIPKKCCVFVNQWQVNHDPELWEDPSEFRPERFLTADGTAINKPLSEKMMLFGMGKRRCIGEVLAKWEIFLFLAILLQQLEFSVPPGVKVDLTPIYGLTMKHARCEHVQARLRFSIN

inhibition at 20 min, 10 µM [%]	SMILES
12	Cc1nc2c(N3CCOCC3)ncnc2n1Cc1ccc(-c2cncnc2)cc1

target: CYP2D6 (Homo sapiens, UniProt P10635); assay: […] of CYP2D6 in human microsomes at 10 uM using dextromethorphan as substrate preincubated for 5 mins followed by NADPH addition measured 20 mins relative to control; type: ADME; details: human microsomes, probe dextromethorphan, read-out: TDI
Sequence (P10635 whole entry): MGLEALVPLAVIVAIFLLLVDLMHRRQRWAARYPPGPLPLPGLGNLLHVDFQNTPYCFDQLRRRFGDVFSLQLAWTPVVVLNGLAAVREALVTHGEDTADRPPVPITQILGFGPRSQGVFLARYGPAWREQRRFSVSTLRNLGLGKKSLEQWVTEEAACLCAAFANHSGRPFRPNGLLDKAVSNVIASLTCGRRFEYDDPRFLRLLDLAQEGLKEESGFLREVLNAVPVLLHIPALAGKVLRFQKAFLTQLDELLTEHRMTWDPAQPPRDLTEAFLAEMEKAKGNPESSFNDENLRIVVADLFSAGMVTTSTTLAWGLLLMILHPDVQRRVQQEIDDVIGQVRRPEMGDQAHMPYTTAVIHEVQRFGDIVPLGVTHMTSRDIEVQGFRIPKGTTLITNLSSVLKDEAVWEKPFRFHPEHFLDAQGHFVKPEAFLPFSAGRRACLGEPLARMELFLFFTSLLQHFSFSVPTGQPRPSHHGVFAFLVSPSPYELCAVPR

inhibition at 20 min, 10 µM [%]	SMILES
30	Cc1nc2c(N3CCOCC3)ncnc2n1Cc1ccc(-c2cncnc2)cc1

test system: Rattus norvegicus; assay: Antipsychotic activity in Sprague-Dawley rat assessed as inhibition of PCP-induced hyperlocomotion at 10 mg/kg, po pretreated for 30 mins followed by PCP addition measured after 5 mins for 1.5 hrs by open field test; type: functional, organism-based; details: not given; summary of the method: as §4

SMILES	inhibition
Cc1nc2c(N3CCOCC3)ncnc2n1Cc1ccc(-c2cncnc2)cc1	Active

test system: not listed separately; assay: Half life in human liver microsomes at 1 uM preincubated for 5 mins followed by NADPH addition measured up to 30 mins by LC-MS/MS analysis; type: ADME, microsome; details: not given
Summary of the method: (§5)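 Liver microsomes (0.5 mg/mL) plus 1 µM compound were preincubated 5 min at 37 °C in 0.1 M phosphate buffer pH 7.4 containing EDTA and MgCl₂. NADPH started the reaction. Samples at 0, 5, 10 and 30 min were quenched with cold acetonitrile containing tinidazole internal standard and centrifuged. Parent remaining was quantified by LC/MS/MS.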

half-life at 1 µM [min]	SMILES
49.5	Cc1nc2c(N3CCOCC3)ncnc2n1Cc1ccc(-c2cncnc2)cc1

target: T4, Cytochrome P450 2C9 (Homo sapiens, UniProt P11712); assay: […] of CYP2C9 in human microsomes at 10 uM using diclofenac as substrate preincubated for 5 mins followed by NADPH addition measured 20 mins relative to control; type: ADME; details: microsomes, 20 min, 10 µM
T4 sequence (P11712 whole entry): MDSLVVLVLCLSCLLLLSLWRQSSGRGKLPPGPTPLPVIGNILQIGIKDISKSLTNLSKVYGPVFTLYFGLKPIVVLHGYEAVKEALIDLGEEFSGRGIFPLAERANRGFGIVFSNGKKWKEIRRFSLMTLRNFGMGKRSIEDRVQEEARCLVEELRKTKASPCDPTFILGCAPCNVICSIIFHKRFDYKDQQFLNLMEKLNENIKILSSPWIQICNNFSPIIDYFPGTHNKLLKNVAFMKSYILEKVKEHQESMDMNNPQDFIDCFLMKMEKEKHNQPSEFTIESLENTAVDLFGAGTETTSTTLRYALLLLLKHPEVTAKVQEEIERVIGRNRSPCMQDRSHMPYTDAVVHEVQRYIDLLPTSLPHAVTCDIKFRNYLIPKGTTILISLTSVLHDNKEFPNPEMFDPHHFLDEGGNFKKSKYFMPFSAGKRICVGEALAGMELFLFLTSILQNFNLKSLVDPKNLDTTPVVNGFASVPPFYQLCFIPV

TDI	SMILES
Not Active	Cc1nc2c(N3CCOCC3)ncnc2n1Cc1ccc(-c2cncnc2)cc1

target: T2, cAMP and cAMP-inhibited cGMP 3',5'-cyclic phosphodiesterase 10A; assay: Inhibition of recombinant human N-terminal GST-tagged PDE10A1 (2 to 789 residues) expressed in baculovirus infected Sf9 cells using fluorescein-labeled cAMP as substrate preincubated for 15 mins followed by substrate addition measured after 30 mins by IMAP fluorescence polarization assay; details: not given; summary of the method: as §3

IC50 [nM]	SMILES
76	Cc1nc2c(N3CCOCC3)ncnc2n1Cc1ccc(-c2cncnc2)cc1

target: T1, CYP3A4; assay: Time-dependent inhibition of CYP3A4 in human microsomes at 10 uM using midazolam as substrate preincubated for 5 mins followed by NADPH addition measured 20 mins relative to control; type: ADME; details: human microsomes, probe midazolam, read-out: TDI

inhibition at 20 min, 10 µM [%]	SMILES
20	Cc1nc2c(N3CCOCC3)ncnc2n1Cc1ccc(-c2cncnc2)cc1

test system: Rattus norvegicus; assay: Antipsychotic activity in Sprague-Dawley rat assessed as inhibition of PCP-induced prepulse inhibition deficit at 50 mg/kg, po pretreated for 30 mins followed by PCP addition measured after 5 mins to 10 mins; type: functional, organism-based; details: not given
Summary of the method: (§6)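 Male SD rats (200-250 g) were dosed p.o. in saline with 0.5% Tween 80 and 0.2% CMC-sodium, 30 min before PCP 5 mg/kg i.p. Acoustic startle PPI was tested in startle chambers 5-10 min after PCP. Startle magnitude was the mean of pulse-alone trials. n = 11-16 per group; mean ± SEM; ANOVA with post hoc tests.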

SMILES	inhibition
Cc1nc2c(N3CCOCC3)ncnc2n1Cc1ccc(-c2cncnc2)cc1	inactive

target: T4, Cytochrome P450 2C9; assay: Inhibition of CYP2C9 in human microsomes at 10 uM using diclofenac as substrate preincubated for 5 mins followed by NADPH addition measured 20 mins relative to control; type: ADME; details: microsomes, 20 min, 10 µM; summary of the method: as §1

TDI	SMILES
Not Active	Cc1nc2c(N3CCOCC3)ncnc2n1Cc1ccc(-c2cncnc2)cc1

target: CYP2C19 (Homo sapiens, UniProt P33261); assay: […] of CYP2C19 in human microsomes at 10 uM using mephenytoin as substrate preincubated for 5 mins followed by NADPH addition measured 20 mins relative to control; type: ADME; details: human microsomes, probe mephenytoin, read-out: TDI
Sequence (P33261 whole entry): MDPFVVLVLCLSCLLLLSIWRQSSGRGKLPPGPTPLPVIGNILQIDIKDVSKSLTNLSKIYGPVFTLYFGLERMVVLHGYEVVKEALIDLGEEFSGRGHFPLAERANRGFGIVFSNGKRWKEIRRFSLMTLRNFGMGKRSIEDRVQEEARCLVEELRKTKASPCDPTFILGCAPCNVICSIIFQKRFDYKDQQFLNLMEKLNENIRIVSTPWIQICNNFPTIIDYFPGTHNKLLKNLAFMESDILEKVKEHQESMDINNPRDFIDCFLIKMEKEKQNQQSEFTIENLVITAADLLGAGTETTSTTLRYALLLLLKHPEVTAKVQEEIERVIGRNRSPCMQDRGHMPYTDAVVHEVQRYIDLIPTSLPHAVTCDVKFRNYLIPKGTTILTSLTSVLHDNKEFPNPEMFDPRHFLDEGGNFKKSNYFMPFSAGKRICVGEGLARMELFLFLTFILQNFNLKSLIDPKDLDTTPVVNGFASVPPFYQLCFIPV

inhibition at 20 min, 10 µM [%]	SMILES
90	Cc1nc2c(N3CCOCC3)ncnc2n1Cc1ccc(-c2cncnc2)cc1

target: Cytochrome P450 2C19 (Homo sapiens, UniProt P33261); assay: Inhibition of CYP2C19 in human microsomes at 10 uM using mephenytoin as substrate preincubated for 5 mins followed by NADPH addition measured 20 mins relative to control; type: ADME; details: microsomes, 20 min, 10 µM; summary of the method: as §1
Sequence (P33261 whole entry): as above

TDI	SMILES
Not Active	Cc1nc2c(N3CCOCC3)ncnc2n1Cc1ccc(-c2cncnc2)cc1

test system: not listed separately; assay: Half life in mouse liver microsomes at 1 uM preincubated for 5 mins followed by NADPH addition measured up to 30 mins by LC-MS/MS analysis; type: ADME, microsome; details: not given; summary of the method: as §5

half-life at 1 µM [min]	SMILES
69.3	Cc1nc2c(N3CCOCC3)ncnc2n1Cc1ccc(-c2cncnc2)cc1

target: Cytochrome P450 2D6 (Homo sapiens, UniProt P10635); assay: Inhibition of CYP2D6 in human microsomes at 10 uM using dextromethorphan as substrate preincubated for 5 mins followed by NADPH addition measured 20 mins relative to control; type: ADME; details: microsomes, 20 min, 10 µM; summary of the method: as §1
Sequence (P10635 whole entry): as the sequence (P10635 whole entry) above

TDI	SMILES
Not Active	Cc1nc2c(N3CCOCC3)ncnc2n1Cc1ccc(-c2cncnc2)cc1

target: PDE2A1 (Homo sapiens, UniProt O00408); assay: as §2, with “N-terminal FLAG-tagged PDE2A1” for “N-terminal GST-tagged PDE10A1”, “to 941” for “to 789”, “at 1” for “at 5”; details: probe fluorescein-labeled cAMP; summary of the method: as §3
Sequence (O00408 whole entry): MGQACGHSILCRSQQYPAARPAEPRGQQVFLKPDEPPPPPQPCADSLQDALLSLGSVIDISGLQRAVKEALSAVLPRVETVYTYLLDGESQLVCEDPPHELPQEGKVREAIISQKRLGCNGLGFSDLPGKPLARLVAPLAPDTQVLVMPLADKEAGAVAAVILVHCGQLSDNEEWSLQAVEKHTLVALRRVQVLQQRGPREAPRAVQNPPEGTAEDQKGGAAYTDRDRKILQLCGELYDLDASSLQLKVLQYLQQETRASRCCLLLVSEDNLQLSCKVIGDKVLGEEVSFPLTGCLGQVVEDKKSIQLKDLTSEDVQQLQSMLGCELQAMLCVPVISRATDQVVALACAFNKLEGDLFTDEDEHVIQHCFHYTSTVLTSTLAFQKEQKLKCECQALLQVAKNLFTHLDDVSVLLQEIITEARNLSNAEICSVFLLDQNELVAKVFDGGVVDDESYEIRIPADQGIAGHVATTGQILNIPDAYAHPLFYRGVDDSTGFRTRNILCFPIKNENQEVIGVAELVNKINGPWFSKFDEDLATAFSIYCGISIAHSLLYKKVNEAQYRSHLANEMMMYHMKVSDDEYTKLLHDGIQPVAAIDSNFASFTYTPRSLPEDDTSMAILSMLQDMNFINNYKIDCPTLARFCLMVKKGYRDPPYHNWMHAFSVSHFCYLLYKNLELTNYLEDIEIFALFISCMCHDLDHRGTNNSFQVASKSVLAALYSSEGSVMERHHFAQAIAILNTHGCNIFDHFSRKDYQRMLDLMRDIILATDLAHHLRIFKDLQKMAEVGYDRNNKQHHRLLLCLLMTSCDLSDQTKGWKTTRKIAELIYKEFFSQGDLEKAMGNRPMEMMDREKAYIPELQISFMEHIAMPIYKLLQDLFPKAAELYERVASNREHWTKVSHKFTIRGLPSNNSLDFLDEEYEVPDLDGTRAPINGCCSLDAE

inhibition at 0.5 h, 1 µM [%]	SMILES
4	Cc1nc2c(N3CCOCC3)ncnc2n1Cc1ccc(-c2cncnc2)cc1

target: T3, CYP1A2; assay: Time-dependent inhibition of CYP1A2 in human microsomes at 10 uM using phenacetin as substrate preincubated for 5 mins followed by NADPH addition measured 20 mins relative to control; type: ADME; details: human microsomes, probe phenacetin, read-out: TDI

inhibition at 20 min, 10 µM [%]	SMILES
10	Cc1nc2c(N3CCOCC3)ncnc2n1Cc1ccc(-c2cncnc2)cc1

test system: Rattus norvegicus; assay: Antipsychotic activity in Sprague-Dawley rat assessed as inhibition of PCP-induced prepulse inhibition deficit at 10 mg/kg, po pretreated for 30 mins followed by PCP addition measured after 5 mins to 10 mins; type: functional, organism-based; details: not given; summary of the method: as §6

SMILES	inhibition
Cc1nc2c(N3CCOCC3)ncnc2n1Cc1ccc(-c2cncnc2)cc1	Active
